Source: ChEMBL document CHEMBL5380838, “Novel Aryl Sulfonamide Derivatives as NLRP3 Inflammasome Inhibitors for the Potential Treatment of Cancer” (J Med Chem, 2023)
The source made the active and inactive calls. The rule behind the calls is not given here.

What was measured:
[1] = tested on: THP-1; experiment: Cytotoxicity against human THP-1 cells assessed as reduction in cell viability at 1 uM measured after 48 hrs by RealTime-Glo MT assay; assay type: toxicity, cell-based; conditions: thp-1, 48 h
Summary of the method: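 THP-1 cells (10 × 10^4/well) treated with inhibitors at 1 µM and kept 48 h; RealTime-Glo reagent added, luminescence read every 12 h as a proxy for metabolically active cells; means of RLU ± SEM.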

[2] = tested on: THP-1; experiment: Suppression of NLRP3 expression in LPS-treated human THP-1 cells at 1 to 1000 nM incubated for 30 mins followed by ATP stimulation for 1 hr […]; assay type: functional, cell-based; conditions: dose 1-1000 nM, time 90.0 min
[3] = tested on: THP-1; experiment: Suppression of ASC expression in LPS-treated human THP-1 cells at 1 to 1000 nM incubated for 30 mins followed by ATP stimulation for 1 hr […]; assay type: functional, cell-based; conditions: dose 1-1000 nM, time 90.0 min
Summary of the method: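 PMA-differentiated THP-1 cells (1 × 10^6/well) primed with LPS 1 µg/mL for 3 h, then DMSO or compound in serum-free medium for 30 min, then 5 mM ATP for 1 h. RIPA lysates (20 µg) and concentrated supernatants run on SDS-PAGE and western blotted for NLRP3, ASC, caspase-1 and IL-1β, normalized to GAPDH; three independent experiments.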

[4] = tested on: THP-1; experiment: Suppression of pro-IL-1beta expression in LPS-treated human THP-1 cells at 1 to 1000 nM incubated for 30 mins followed by ATP stimulation for 1 hr […]; assay type: functional, cell-based; conditions: dose 1-1000 nM, time 90.0 min
[5] = tested on: THP-1; experiment: Suppression of caspase-1 p10 expression in LPS-treated human THP-1 cells at 1 to 1000 nM incubated for 30 mins followed by ATP stimulation for 1 hr […]; assay type: functional, cell-based; conditions: dose 1-1000 nM, time 90.0 min
[6] = tested on: BMDM; experiment: Effect on NLRC4 inflammasome activation in LPS-treated mouse BMDM cells assessed as IL-1beta release at 1 uM incubated for 30 mins followed by Salmonella typhimurium flagellin stimulation for 2 hrs by ELISA method; assay type: functional, cell-based; conditions: time 150.0 min
Summary of the method: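 BMDMs primed with LPS 100 ng/mL for 3 h, then compound 1 µM in serum-free medium for 30 min, then flagellin 100 ng/mL for 2 h; supernatant mouse IL-1β by ELISA.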

[7] = tested on: BMDM; experiment: Effect on AIM2 inflammasome activation in LPS-treated mouse BMDM cells assessed as IL-1beta release at 1 uM incubated for 30 mins followed by Poly (dA:dT) stimulation for 4 hrs by ELISA method; assay type: functional, cell-based; conditions: time 270.0 min
Summary of the method: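 BMDMs primed with LPS 100 ng/mL for 3 h, then compound 1 µM in serum-free medium for 30 min, then poly(dA:dT) 1 µg/mL transfected with lipofectamine 2000 for 4 h; supernatant mouse IL-1β by ELISA.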

[8] = tested on: BMDM; experiment: Effect on NLRP3-ASC interaction in LPS-treated mouse BMDM cells at 1 uM incubated for 30 mins followed by ATP stimulation for 1 hr by co-immunoprecipitation based Western blot analysis; assay type: functional, cell-based; conditions: time 90.0 min
Summary of the method: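 BMDMs (1 × 10^7) primed with LPS 2 h, treated 1 µM compound 30 min, then ATP 1 h; lysed in HEPES/NaCl/glycerol/EDTA/0.5% Triton buffer with protease/phosphatase inhibitors; NLRP3–ASC co-immunoprecipitation, bait eluted in Laemmli buffer, western blot; representative of three independent experiments.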

[9] = tested on: B16-F10; experiment: Antitumor activity against cytosolic luciferase-transfected mouse B16-F10 cells xenografted in C57BL/6 mouse assessed as tumor reduction at 25 mg/kg, ip administered thrice weekly measured after 14 days by bioluminescence assay; assay type: functional, organism-based; conditions: time 14.0 day
Summary of the method: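 Female C57BL/6 mice aged 6–8 weeks inoculated subcutaneously with 1 × 10^6 B16-F10 cells stably expressing cytosolic luciferase. From day 5, IP dosing of 25 mg/kg thrice weekly, DMSO for controls, five mice per group. Imaging after IP D-luciferin 150 mg/kg under 2.5% isoflurane, read after 15 min. Caliper volume = π/6 × a × b². Tumors excised day 14.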

[10] = tested on: B16-F10; experiment: Effect on NLRP3 expression in cytosolic luciferase-transfected mouse B16-F10 cells xenografted in C57BL/6 mouse at 25 mg/kg, ip administered thrice weekly measured after 14 days by Western blot analysis; assay type: functional, organism-based; conditions: time 14.0 day
Summary of the method: (§1)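 Tumors from luciferase-expressing B16-F10 grafts in C57BL/6 mice, dosed IP at 25 mg/kg thrice weekly (DMSO controls), were excised at endpoint and homogenized in sucrose/HEPES/IGEPAL lysis buffer. Lysates were western blotted and bands expressed as fold ratio over β-actin (n = 5).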

[11] = tested on: B16-F10; experiment: Effect on ASC expression in cytosolic luciferase-transfected mouse B16-F10 cells xenografted in C57BL/6 mouse at 25 mg/kg, ip administered thrice weekly measured after 14 days by Western blot analysis; assay type: functional, organism-based; conditions: time 14.0 day; summary of the method: as §1
[12] = tested on: B16-F10; experiment: Effect on pro-IL-1beta expression in cytosolic luciferase-transfected mouse B16-F10 cells xenografted in C57BL/6 mouse at 25 mg/kg, ip administered thrice weekly measured after 14 days by Western blot analysis; assay type: functional, organism-based; conditions: time 14.0 day; summary of the method: as §1
[13] = tested on: B16-F10; experiment: Antiproliferative activity against LPS-treated mouse B16-F10 cells co-cultured with mouse peritoneal macrophages assessed as decrease in cell growth at 1 uM incubated for 30 mins followed by ATP stimulation for 1 hr measured after 48 hrs by cell counting method; assay type: functional, cell-based; conditions: time 49.5 hrs
Summary of the method: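 Transwell co-culture (0.4 µm pores), 48 h: peritoneal macrophages from C57BL/6 mice (2 × 10^5, lower well) primed with LPS 1 µg/mL 2 h, then DMSO or compound 1 µM 30 min, then ATP 1 h; B16-F10 cells (2 × 10^3) in upper insert; tumor cells removed after 48 h and counted by image-based cytometer.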

[14] = Metabolic stability in human liver microsomes assessed as intrinsic clearance measured per mg protein at 1 uM measured upto 60 mins by LC-MS/MS analysis; assay type: ADME, Microsome; conditions: read-out: CLH
Summary of the method: (§2)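 Pooled human or CD-1 male mouse liver microsomes at 0.5 mg/mL with test compound 1 µM in 50 mM phosphate pH 7.4 and 3 mM MgCl2, preincubated 10 min at 37 °C. Percent parent remaining vs 0 min measured by LC-MS/MS. Cli = k/microsomal conc. × 1000; mean ± SD, n = 2.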

[15] = Metabolic stability in mouse liver microsomes assessed as intrinsic clearance measured per mg protein at 1 uM measured upto 60 mins by LC-MS/MS analysis; assay type: ADME, Microsome; conditions: read-out: CLH; summary of the method: as §2
[16] = Metabolic stability in mouse liver microsomes assessed as half life measured per mg protein at 1 uM measured upto 60 mins by LC-MS/MS analysis; assay type: ADME, Microsome; summary of the method: as §2
[17] = Tlast in C57BL/6 mouse at 25 mg/kg, ip measured for 0.083 to 24 hrs by LC-MS/MS analysis; assay type: ADME, organism-based; conditions: in vivo, time 0.083-24 hrs
Summary of the method: (§3)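 Female C57BL/6 mice, 8 weeks old, 25–30 g, given a single IP dose of 25 mg/kg. Sampling at 5 and 20 min and 1, 2, 3, 6, 8 and 24 h, 3 mice per timepoint; Li-heparin plasma from the cava vein. ACN/MeOH precipitation with diclofenac internal standard, then LC-MS/MS in ESI(−) MRM mode, range 1–2000 ng/mL. Noncompartmental analysis, linear trapezoidal AUC.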

[18] = Clast in C57BL/6 mouse at 25 mg/kg, ip measured for 0.083 to 24 hrs by LC-MS/MS analysis; assay type: ADME, organism-based; conditions: in vivo, time 0.083-24 hrs; summary of the method: as §3
[19] = AUC in C57BL/6 mouse at 25 mg/kg, ip measured for 0.083 to 24 hrs by LC-MS/MS analysis; conditions: in vivo

CC(C)[C@H](NS(=O)(=O)c1ccc([N+](=O)[O-])cc1)C(=O)Nc1c2c(cc3c1CCC3)CCC2
Activity [1]: Non-Toxic
Activity [2]: inactive
Activity [3]: inactive
Activity [4]: inactive
Activity [5]: Active
Activity [6]: inactive
Activity [7]: inactive
Activity [8]: inactive
Activity [9]: Active
Activity [10]: inactive
Activity [11]: inactive
Activity [12]: inactive
Activity [13]: Active
microsomal CLint at 1 µM [14]: 45.8 µL/min/mg
microsomal CLint at 1 µM [15]: 4.8 µL/min/mg
half-life at 1 µM [16]: 4.8 h
Tlast [17]: 24 h
Clast [18]: 67 ng/mL
AUC [19]: 3880 ng/mL.hr
